Bioassay records: PubChem BioAssay, several laboratories
Hits are enriched below; roughly 2.6% of the tested compounds scored in any of these assays.
Casp6 inh = human caspase-6 inhibitors, primary screen, biochemical, VEID-R110 fluorescence, single point, set 2. P55212. purified caspase-6, Z-VEID-R110 cleavage fluorescence. inhibition, % at 12.5 µM. hit rate 0.53% among 350,000. AID 686996, 2013;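 active means mean inhibition across replicates at least about 35%, with every replicate also reaching that limit, limit read from the data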;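 further: 0% = median of neutral control wells and 100% = no fluorescence left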
SIRT5 block = SIRT5 desuccinylase inhibitors, primary screen, biochemical, fluorescence imaging, single point, set 5 | Purified SirT5, succinyl-peptide AMC, trypsin-coupled fluorescence | AID 652115, 2013 | hit rate 1.1% among 330,000 | inhibition, % at 15 µM | NAD-dependent protein deacylase sirtuin-5, mitochondrial (Homo sapiens), Q9NXA8; in the data active means inhibition above about 15%
UCH37 inh = inhibitors of human UCH37 deubiquitinase, primary screen, biochemical, Ub-AMC cleavage, fluorescence; Ubiquitin carboxyl-terminal hydrolase isozyme L5 (Homo sapiens), Q9Y5K5; purified proteasome/UCH37; inhibition, % (test concentration not listed); hit rate 0.33% among 330,000; AID 588478, 2011;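 active means mean inhibition over replicate wells above about 20%, limit read from the data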;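 further: 0% = compound-free wells with enzyme and 100% = wells lacking proteasome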
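system = Proteasome-associated human UCH37 deubiquitinase | amount = 0.15 nM proteasome as dispensed | medium = pH 7.4 Tris-HCl (50 mM) with ovalbumin, ATP-MgCl2, DTT | incubation = 30 min preincubation with enzyme, 25 min cleavage at room temperature | detection = AMC fluorescence 355/460 nm | read-out basis = percent inhibition | controls = no-proteasome and no-compound wells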
FGF22 binding = binders of human FGF22 protein, primary screen, FGF22 synaptogenesis inhibitor project, biophysical, thermal shift, single point | hit rate 1.5% among 340,000 | AID 651658, 2012 | activity (Tm shift, normalised), % at 9.99 µM | recombinant FGF22 thermal shift, SYPRO orange fluorescence; percent of sucrose octasulfate shift, DMSO zero | Fibroblast growth factor 22 (Homo sapiens), Q9HCT0;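 active means mean Tm shift, scaled 0 neutral to 100 positive control, at about 1.3% or above, every replicate too, limit read from the data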
NSD2 inh = NSD2 histone methyltransferase inhibitors, primary screen, biochemical, AlphaScreen, single concentration, set 2; hit rate 0.54% among 310,000; NSD2 peptide methylation, 120 min; Histone-lysine N-methyltransferase NSD2 (Homo sapiens), O96028; inhibition, % at 12.5 µM; in the data active means inhibition above about 50%
Target sequence (O96028 whole entry, looked up): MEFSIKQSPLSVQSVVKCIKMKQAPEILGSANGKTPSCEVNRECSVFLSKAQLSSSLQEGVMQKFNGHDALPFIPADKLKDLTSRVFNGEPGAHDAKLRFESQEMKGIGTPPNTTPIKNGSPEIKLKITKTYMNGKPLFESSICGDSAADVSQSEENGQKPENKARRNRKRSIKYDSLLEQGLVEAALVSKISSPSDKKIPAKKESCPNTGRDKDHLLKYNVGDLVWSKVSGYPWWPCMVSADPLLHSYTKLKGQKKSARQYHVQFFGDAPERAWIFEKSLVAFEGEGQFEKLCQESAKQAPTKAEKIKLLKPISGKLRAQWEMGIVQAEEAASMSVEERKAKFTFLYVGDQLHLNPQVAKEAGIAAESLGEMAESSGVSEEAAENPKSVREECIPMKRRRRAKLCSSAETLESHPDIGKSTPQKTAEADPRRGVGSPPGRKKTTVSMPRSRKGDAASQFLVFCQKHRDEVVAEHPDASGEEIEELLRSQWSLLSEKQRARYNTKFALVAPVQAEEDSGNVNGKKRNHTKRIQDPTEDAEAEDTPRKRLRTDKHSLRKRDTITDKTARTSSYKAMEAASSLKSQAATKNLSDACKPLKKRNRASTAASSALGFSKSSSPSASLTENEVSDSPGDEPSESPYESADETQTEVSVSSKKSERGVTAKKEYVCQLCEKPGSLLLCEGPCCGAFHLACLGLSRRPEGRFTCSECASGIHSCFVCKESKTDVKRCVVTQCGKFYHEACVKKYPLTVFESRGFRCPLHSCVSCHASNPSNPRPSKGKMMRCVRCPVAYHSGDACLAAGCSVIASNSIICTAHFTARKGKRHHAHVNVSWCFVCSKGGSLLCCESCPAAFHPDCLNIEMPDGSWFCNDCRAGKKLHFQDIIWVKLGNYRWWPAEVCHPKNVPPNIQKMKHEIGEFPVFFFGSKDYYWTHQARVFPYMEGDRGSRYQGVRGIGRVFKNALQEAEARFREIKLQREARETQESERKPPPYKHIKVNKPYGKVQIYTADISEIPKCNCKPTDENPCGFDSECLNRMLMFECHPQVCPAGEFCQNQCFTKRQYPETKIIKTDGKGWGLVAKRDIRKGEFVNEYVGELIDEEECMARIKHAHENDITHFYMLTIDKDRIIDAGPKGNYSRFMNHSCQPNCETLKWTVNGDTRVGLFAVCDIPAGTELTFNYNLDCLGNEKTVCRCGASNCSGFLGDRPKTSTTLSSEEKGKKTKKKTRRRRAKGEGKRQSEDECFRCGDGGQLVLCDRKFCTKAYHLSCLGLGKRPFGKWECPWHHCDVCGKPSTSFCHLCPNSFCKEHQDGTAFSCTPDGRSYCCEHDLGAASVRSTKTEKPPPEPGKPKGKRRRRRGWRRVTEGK
Numbers without * were called inactive; ! = a repeat was not active.

Results for C[C@H](CO)N1C[C@H](C)[C@H](CN(C)Cc2ccncc2)OCCCC[C@H](C)Oc2ccc(NC(=O)c3ccccc3)cc2C1=O ?
Casp6 inh: -1; SIRT5 block: -10; FGF22 binding: 0

What do the screens show for `COc1cc(/C=C2/C(=O)NN(c3ccc(Cl)c(Cl)c3)C2=O)cc([N+](=O)[O-])c1O`?
SIRT5 block: 22*; UCH37 inh: 22*; FGF22 binding: 0; NSD2 inh: 33

How did C[C@@H]1CN([C@H](C)CO)C(=O)c2cc(NC(=O)Nc3cccc4ccccc34)ccc2O[C@@H]1CN(C)C(=O)Nc1ccc2c(c1)OCO2 do in these assays?
Casp6 inh: -1; SIRT5 block: 10; FGF22 binding: 0

What do the screens show for `CO[C@H]1CN(C)C(=O)c2cc(NC(=O)c3nc4ccccc4s3)ccc2OC[C@H](C)NC[C@H]1C`?
Casp6 inh: -2; SIRT5 block: 1.9*; FGF22 binding: 0

What do the screens show for `COc1ccc(S(=O)(=O)Nc2ccc3c(c2)CC(=O)N([C@H](C)CO)C[C@H](C)[C@@H](CN(C)CC2CCCCC2)O3)cc1`?
Casp6 inh: 1; SIRT5 block: 24*; FGF22 binding: 0

How did CC(=NNc1ccccc1[N+](=O)[O-])c1ccc([N+](=O)[O-])cc1 do in these assays?
UCH37 inh: 3

What do the screens show for `N/C(=N\OC(=O)COc1ccc(Cl)cc1)c1ccc(Cl)cc1`?
Casp6 inh: -2; SIRT5 block: -1; UCH37 inh: 2; FGF22 binding: 0; NSD2 inh: -36

Results for Cc1noc(C)c1S(=O)(=O)Nc1ccc2c(c1)CC(=O)N([C@@H](C)CO)C[C@H](C)[C@H](CN(C)Cc1ccc(-c3ccccc3)cc1)O2 ?
Casp6 inh: -2; SIRT5 block: -1; FGF22 binding: 0

How did O=C(C(=NN=Cc1ccc(O)c(O)c1)c1ccccc1)c1ccccc1 do in these assays?
UCH37 inh: 7

How did Cc1ccc(/C=C2\SC(=O)N(CCC(=O)N3CCN(C)CC3)C2=O)cc1 do in these assays?
Casp6 inh: -1; SIRT5 block: 0; UCH37 inh: 11; FGF22 binding: 0; NSD2 inh: -1

What do the screens show for `C[C@H](CO)N1C[C@H](C)[C@@H](CN(C)C(=O)NC2CCCCC2)OCCCC[C@H](C)Oc2ccc(NC(=O)C3CCCCC3)cc2C1=O`?
Casp6 inh: -1; SIRT5 block: 16*; FGF22 binding: 1

What do the screens show for `COc1cc(NC(=S)N2CCN(C(=O)C3CCCO3)CC2)c(OC)cc1Cl` (configuration not stated)?
Casp6 inh: -1; SIRT5 block: -1; UCH37 inh: 0; FGF22 binding: 44*; NSD2 inh: 0

Results for O=[N+]([O-])c1ccc(C(O)CNC(=S)Nc2ccccc2)cc1 (configuration not stated) ?
Casp6 inh: -2; SIRT5 block: 1; UCH37 inh: 0; FGF22 binding: 1; NSD2 inh: -2

What do the screens show for `CN(C)CC(=O)N1[C@@H]2Cn3c(ccc(C4=CCCC4)c3=O)[C@H]1[C@@H](C(=O)NCC1CC1)[C@@H]2CO`?
Casp6 inh: 2; SIRT5 block: -8; FGF22 binding: 0

What do the screens show for `CC(C)C#Cc1cnc2c(c1)C(=O)N([C@@H](C)CO)C[C@H](C)[C@H](CN(C)C(=O)c1ccccc1)O2`?
Casp6 inh: 0; SIRT5 block: 17*; FGF22 binding: 0

Results for Clc1ccc(Cl)c(OCCN2CCCC2)c1 ?
Casp6 inh: -6; SIRT5 block: 16*; UCH37 inh: 1; FGF22 binding: 0; NSD2 inh: 5

How did Cc1c(-c2ccc(Cl)cc2)oc(=O)c2c(N)n(-c3ccccc3)nc12 do in these assays?
NSD2 inh: 0

How did COc1ccccc1C(=O)Nc1ccc(N2CCN(C(C)=O)CC2)cc1 do in these assays?
Casp6 inh: -3; SIRT5 block: 6; UCH37 inh: 3; FGF22 binding: 42; NSD2 inh: -2

How did COCC(C)n1c(C)cc(C(=O)COC(=O)CCc2nc3ccccc3c(=O)[nH]2)c1C (configuration not stated) do in these assays?
Casp6 inh: -4; SIRT5 block: 20*; UCH37 inh: -2; FGF22 binding: 43; NSD2 inh: 1

Results for CCOC(=O)C(NC(=O)c1cccc(Cl)c1)(OCc1ccccc1)C(F)(F)F (configuration not stated) ?
Casp6 inh: 2; SIRT5 block: -3; UCH37 inh: -17; FGF22 binding: 33*; NSD2 inh: -7

How did CCC(C)(C)C1CCC(=NNS(=O)(=O)c2ccc(C)c([N+](=O)[O-])c2)CC1 (configuration not stated) do in these assays?
Casp6 inh: -6; SIRT5 block: 18*; UCH37 inh: 3; FGF22 binding: 0; NSD2 inh: 5

What do the screens show for `NC(=O)NC(CC(=O)NCCCc1ccccc1)c1ccccc1Cl` (configuration not stated)?
Casp6 inh: -3; SIRT5 block: -6; UCH37 inh: 4; FGF22 binding: 43*; NSD2 inh: -17

Results for CCCCN(Cc1cccs1)S(=O)(=O)c1ccc(-c2ccc(=O)[nH]n2)s1 ?
Casp6 inh: 2; SIRT5 block: 0; UCH37 inh: 2; FGF22 binding: 0; NSD2 inh: 2

What do the screens show for `O=C(CNC(=O)c1cccc(Br)c1)N/N=C/c1ccc[nH]1`?
Casp6 inh: 2; SIRT5 block: -4; FGF22 binding: 43*; NSD2 inh: 1

How did Cc1cccc(NC(=O)C2CC(=O)n3ncnc3N2)c1 (configuration not stated) do in these assays?
Casp6 inh: -2; SIRT5 block: 79*; UCH37 inh: 6; FGF22 binding: 0; NSD2 inh: 1

Results for COc1cccc(S(=O)(=O)N(C)C[C@@H]2Oc3cc(C#CCN(C)C)ccc3S(=O)(=O)N([C@H](C)CO)C[C@H]2C)c1 ?
Casp6 inh: -2; SIRT5 block: 0; FGF22 binding: 0

How did COC(=O)C(c1ccccc1)C1(O)CC(C)N(C)CC1C (configuration not stated) do in these assays?
Casp6 inh: -1; SIRT5 block: 26*; UCH37 inh: 3; FGF22 binding: 0; NSD2 inh: 11

What do the screens show for `Cc1nnc(NC(=O)CSc2ccc(-c3ccco3)nn2)s1`?
Casp6 inh: 35*; SIRT5 block: -8; UCH37 inh: 4; FGF22 binding: 0; NSD2 inh: 10

How did COc1ccccc1-c1cn(CC[C@H]2CC[C@H](NC(=O)NC(C)C)[C@@H](CO)O2)nn1 do in these assays?
Casp6 inh: -1; SIRT5 block: 0; FGF22 binding: 0

What do the screens show for `Cc1ccc(/C=C/C(=O)O)cc1S(=O)(=O)NCc1ccco1`?
Casp6 inh: 9; SIRT5 block: -3; UCH37 inh: 1; FGF22 binding: 43*; NSD2 inh: 2
